# Test results as given in ChEMBL document CHEMBL2029215, “Synthesis, reactive oxygen species generation and copper-mediated nuclease activity profiles of 2-aryl-3-amino-1,4-naphthoquinones” (Bioorg Med Chem Lett, 2012).
# Active and inactive are the calls of the source. The rule behind the calls is not given here.
# Tests used:
# [1] = Hydrogen peroxide release activity in potassium phosphate buffer at pH 7.4 after 60 mins by […] based colorimetric assay; assay type: physicochemical; conditions: pH 7.4, 1 h
# Method in brief: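 Compound incubated in pH 7.4 buffer for 1 h. H2O2 then estimated with a xylenol orange-based colorimetric method.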
# [2] = Superoxide release activity in potassium phosphate buffer at pH 7.4 and 25 uM after 30 mins by […]
# Method in brief: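 Compound incubated in pH 7.4 buffer. Superoxide detected by luminol-based chemiluminescence.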
# Nucleic Acid [3] = assay: Induction of DNA damage in Escherichia coli pBR322 assessed as supercoiled DNA cleavage at 25 uM after 24 hrs by agarose gel electrophoresis; assay type: nucleic-acid assay
# Method in brief: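 Compound at 25 µM without Cu(II) and with no added reducing agent, incubated with supercoiled pBR322 plasmid DNA. Damage assessed as cleavage of supercoiled form on gel.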
# Nucleic Acid [4] = assay: Induction of DNA damage in Escherichia coli pBR322 assessed as supercoiled DNA cleavage at 25 uM after 24 hrs by agarose gel electrophoresis in presence of Cu2+; assay type: nucleic-acid assay
# Method in brief: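 Compound with Cu(II) at 1:1, no added reducing agent. Mixture holds 100 ng form I pBR322 in 10 mM MOPS, pH 7.4, incubated 37 °C for 24 h. Supercoiled-to-nicked (form II) cleavage read on gel against a DNA-only lane.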
# [5] = Hydrogen peroxide release activity in potassium phosphate buffer at pH 7.4 after 60 mins by […] based colorimetric assay in presence of catalase; assay type: physicochemical; conditions: pH 7.4, 1 h
# Method in brief: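 Compound incubated at pH 7.4 for 1 h. Reaction mixture then treated with catalase before the xylenol orange colorimetric read-out for H2O2.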
# [6] = Superoxide release activity in potassium phosphate buffer at pH 7.4 and 25 uM after 30 mins by […] in presence of superoxide dismutase
# Method in brief: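 Compound incubated in pH 7.4 buffer with superoxide dismutase present. Superoxide read by luminol-based chemiluminescence.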
# Nucleic Acid [7] = assay: Induction of DNA damage in Escherichia coli pBR322 assessed as supercoiled DNA cleavage at 1 uM after 24 hrs by agarose gel electrophoresis in presence of Cu2+; assay type: nucleic-acid assay
# Method in brief: (§1)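 Concentration course of 1–10 µM compound with an equimolar amount of Cu(II). Mixture holds 100 ng supercoiled pBR322 plasmid (form I) in 10 mM MOPS, pH 7.4, incubated 37 °C for 24 h. Cleavage to nicked form II read on gel against a DNA-only lane.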
# Nucleic Acid [8] = assay: Induction of DNA damage in Escherichia coli pBR322 assessed as supercoiled DNA cleavage at 10 uM after 24 hrs by agarose gel electrophoresis in presence of Cu2+; assay type: nucleic-acid assay; method in brief: as §1
Activity [1],SMILES,Activity (Nucleic Acid [3]),Activity (Nucleic Acid [4]),other results
< 2 µM,C=CCNC1=C(c2ccccc2)C(=O)c2ccccc2C1=O,,,
< 2 µM,COc1ccc(NC2=C(c3ccccc3)C(=O)c3ccccc3C2=O)cc1,,,
< 2 µM,CN(C)CCNC1=C(c2ccccc2)C(=O)c2ccccc2C1=O,,,
< 2 µM,O=C1C(Nc2ccc([N+](=O)[O-])cc2)=C(c2ccccc2)C(=O)c2ccccc21,,,
,O=C1C(c2ccccc2)=C(N2CCCCC2)C(=O)c2ccccc21,inactive,Active,
Active,COc1ccc(C2=C(N3CCCC3)C(=O)c3ccccc3C2=O)cc1,inactive,Active,Activity [5]: Active
< 2 µM,O=C1C(NCc2ccc(Cl)cc2)=C(c2ccccc2)C(=O)c2ccccc21,,,
< 2 µM,O=C1C(NCc2ccccc2)=C(c2ccccc2)C(=O)c2ccccc21,inactive,Active,
Active,O=C1C(c2ccc(F)cc2)=C(N2CCCC2)C(=O)c2ccccc21,inactive,Active,Activity [5]: Active
< 2 µM,CCCCNC1=C(c2ccccc2)C(=O)c2ccccc2C1=O,,,
< 2 µM,CCCNC1=C(c2ccccc2)C(=O)c2ccccc2C1=O,inactive,Active,
Active,COc1ccccc1C1=C(N2CCCC2)C(=O)c2ccccc2C1=O,inactive,Active,Activity [5]: Active
< 2 µM,NC1=C(c2ccccc2)C(=O)c2ccccc2C1=O,,,
Not Active,CN1CCCC1 [N-METHYL PYRROLIDINE (NMP)],,,Activity [2]: inactive
< 2 µM,COc1ccc(CNC2=C(c3ccccc3)C(=O)c3ccccc3C2=O)cc1,,,
,O=C1C(c2ccccc2)=C(N2CCCC2)C(=O)c2ccccc21,inactive,Active,Activity [5]: Active; Activity [2]: Active; Activity [6]: Active; Activity (Nucleic Acid [7]): Active; Activity (Nucleic Acid [8]): Active

SMILES,Activity [1],Activity (Nucleic Acid [3]),Activity (Nucleic Acid [4]),other results
C1CCNC1 [PYRROLIDINE],Not Active,,,Activity [2]: inactive
O=C1C(Nc2ccccc2)=C(c2ccccc2)C(=O)c2ccccc21,< 2 µM,inactive,Active,
